Data taken from ChEMBL document CHEMBL1772939, “Ferruginenes A-C from Rhododendron ferrugineum and their cytotoxic evaluation” (J Nat Prod, 2011).
Active and inactive are the calls of the source. The rule behind the calls is not given here.

Experiments:
[1] = test system: MCF7; test: Cytotoxicity against human MCF7 cells assessed as cell viability after 24 hrs by tryptan blue staining-based cell counting; type: functional; settings: MCF7, 24 h
Method in brief: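 MCF-7 breast adenocarcinoma cells (ATCC) in DMEM with 10% heat-inactivated FBS, 1% L-glutamine, 1% penicillin/streptomycin, 37 C, 5% CO2. Cultured at 0.2 × 10^6 cells/mL for 48 h before 24 h exposure to compounds or 0.3% DMSO. Trypsinized cells stained with 0.4% trypan blue and counted on a viability analyzer; IC50 from three independent experiments.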

[2] = test system: HEK293; test: Cytotoxicity against human HEK293 cells assessed as cell viability after 24 hrs by tryptan blue staining-based cell counting; settings: HEK293, 24 h
Method in brief: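 HEK293 cells from ATCC, kept in DMEM with 10% heat-inactivated FBS, 1% L-glutamine, 1% penicillin/streptomycin, 37 C, 5% CO2. Seeded at 0.1 × 10^6 cells/mL in 24-well plates, grown 24 h, then exposed to compounds or 0.3% DMSO solvent for 24 h. Trypsinized cells stained with 0.4% trypan blue and counted by viability analyzer; IC50 from three independent experiments.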

[3] = target: Cannabinoid receptor 2 (Homo sapiens) (UniProt P34972); test: Binding affinity to CB2 receptor at 20 uM by radioligand displacement assay
Chain of Cannabinoid receptor 2 (Homo sapiens) (P34972 whole entry): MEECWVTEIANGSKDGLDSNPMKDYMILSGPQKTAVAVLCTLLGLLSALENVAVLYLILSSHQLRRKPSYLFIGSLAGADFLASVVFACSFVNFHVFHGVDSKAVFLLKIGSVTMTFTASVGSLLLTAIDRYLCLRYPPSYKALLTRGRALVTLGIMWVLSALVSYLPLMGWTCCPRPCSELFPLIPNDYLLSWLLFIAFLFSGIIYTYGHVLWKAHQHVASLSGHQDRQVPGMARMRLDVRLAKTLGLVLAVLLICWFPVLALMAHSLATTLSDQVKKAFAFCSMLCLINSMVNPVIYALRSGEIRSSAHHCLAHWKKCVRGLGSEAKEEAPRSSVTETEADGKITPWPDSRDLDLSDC

[4] = test system: HL-60; test: Cytotoxicity against human HL60 cells assessed as cell viability after 24 hrs by tryptan blue staining-based cell counting; type: functional; settings: HL-60, 24 h
Method in brief: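 HL-60 promyelocytic leukemia cells (ATCC) kept in RPMI 1640 with 10% heat-inactivated FBS, 1% L-glutamine, 1% penicillin/streptomycin, 37 C, 5% CO2. Seeded at 0.1 × 10^6 cells/mL, grown 24 h, then exposed 24 h to compounds or 0.3% DMSO solvent. Suspension cells stained with 0.4% trypan blue and counted on a viability analyzer; IC50 from three independent experiments.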

[5] = target: Cannabinoid receptor 1 (Homo sapiens) (UniProt P21554); test: Binding affinity to CB1 receptor at 20 uM by radioligand displacement assay
Chain of Cannabinoid receptor 1 (Homo sapiens) (P21554 whole entry): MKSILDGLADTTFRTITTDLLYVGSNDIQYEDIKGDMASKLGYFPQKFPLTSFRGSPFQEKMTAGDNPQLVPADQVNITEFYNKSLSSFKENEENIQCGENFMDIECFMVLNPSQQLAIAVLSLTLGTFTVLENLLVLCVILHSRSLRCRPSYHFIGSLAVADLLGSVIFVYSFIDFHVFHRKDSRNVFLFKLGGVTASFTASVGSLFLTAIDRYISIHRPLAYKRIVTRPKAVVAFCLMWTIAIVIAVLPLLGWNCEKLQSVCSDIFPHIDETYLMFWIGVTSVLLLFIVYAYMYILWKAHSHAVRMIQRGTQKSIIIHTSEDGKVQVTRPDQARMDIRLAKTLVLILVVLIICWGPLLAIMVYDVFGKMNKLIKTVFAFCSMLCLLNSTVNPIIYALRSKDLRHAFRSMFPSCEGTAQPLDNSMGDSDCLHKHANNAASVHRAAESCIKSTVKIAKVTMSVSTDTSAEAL

[6] = target: Transient receptor potential cation channel subfamily V member 1 (Homo sapiens) (UniProt Q8NER1); test: Binding affinity to TRPV1 receptor at 20 uM by radioligand displacement assay
Chain of Transient receptor potential cation channel subfamily V member 1 (Homo sapiens) (Q8NER1 whole entry): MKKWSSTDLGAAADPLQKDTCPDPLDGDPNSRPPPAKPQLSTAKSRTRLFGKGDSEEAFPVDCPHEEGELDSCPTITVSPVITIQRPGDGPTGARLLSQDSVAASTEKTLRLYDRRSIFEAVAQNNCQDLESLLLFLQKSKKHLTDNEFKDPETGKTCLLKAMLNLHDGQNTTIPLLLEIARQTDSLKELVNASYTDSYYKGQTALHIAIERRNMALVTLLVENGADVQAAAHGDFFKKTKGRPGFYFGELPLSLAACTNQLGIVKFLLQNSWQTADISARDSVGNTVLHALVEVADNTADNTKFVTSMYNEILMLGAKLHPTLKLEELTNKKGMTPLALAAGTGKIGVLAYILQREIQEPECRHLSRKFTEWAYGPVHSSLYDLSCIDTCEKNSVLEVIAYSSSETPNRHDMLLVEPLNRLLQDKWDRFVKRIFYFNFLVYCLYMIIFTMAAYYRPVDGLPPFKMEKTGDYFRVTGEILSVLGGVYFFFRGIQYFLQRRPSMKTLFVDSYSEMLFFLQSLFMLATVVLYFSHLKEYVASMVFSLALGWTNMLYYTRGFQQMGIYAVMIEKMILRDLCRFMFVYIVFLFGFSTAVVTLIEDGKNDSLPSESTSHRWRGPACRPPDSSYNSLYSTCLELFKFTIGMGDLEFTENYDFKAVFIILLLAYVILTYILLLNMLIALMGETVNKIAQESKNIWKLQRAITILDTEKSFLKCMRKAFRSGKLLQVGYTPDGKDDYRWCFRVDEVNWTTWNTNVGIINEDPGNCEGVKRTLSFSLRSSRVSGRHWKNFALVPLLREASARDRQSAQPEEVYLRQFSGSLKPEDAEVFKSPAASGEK

[7] = Cytotoxicity against human HeLaS3 cells assessed as cell viability after 24 hrs by tryptan blue staining-based cell counting; type: functional; settings: HeLa S3, 24 h
Method in brief: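 HeLa-S3 cervix carcinoma cells (ATCC) grown in RPMI 1640 with 10% heat-inactivated FBS, 1% L-glutamine, 1% penicillin/streptomycin at 37 C, 5% CO2. Plated at 0.1 × 10^6 cells/mL for 24 h, then treated 24 h with compounds or 0.3% DMSO. Cells trypsinized, stained with 0.4% trypan blue, counted on a viability analyzer; IC50 from three independent experiments.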

[8] = target: T1, 5-hydroxytryptamine receptor 1A (Homo sapiens) (UniProt P08908); test: Binding affinity to 5HT1A receptor at 20 uM by radioligand displacement assay
T1 sequence (whole entry): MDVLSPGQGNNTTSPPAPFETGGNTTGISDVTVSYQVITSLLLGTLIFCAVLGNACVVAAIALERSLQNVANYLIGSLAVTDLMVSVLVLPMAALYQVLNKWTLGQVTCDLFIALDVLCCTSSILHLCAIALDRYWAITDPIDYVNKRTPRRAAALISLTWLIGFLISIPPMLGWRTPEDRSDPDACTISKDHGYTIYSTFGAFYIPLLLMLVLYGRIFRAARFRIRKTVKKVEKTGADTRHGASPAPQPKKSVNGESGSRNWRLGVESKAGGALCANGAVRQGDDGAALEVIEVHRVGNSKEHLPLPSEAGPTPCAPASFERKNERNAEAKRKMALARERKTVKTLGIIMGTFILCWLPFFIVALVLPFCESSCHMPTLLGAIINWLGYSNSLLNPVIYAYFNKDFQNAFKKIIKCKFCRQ

SMILES | IC50 [1] [µM] | IC50 [2] [µM] | Activity [3] | IC50 [4] [µM] | Activity [5] | Activity [6] | IC50 [7] [µM] | Activity [8]
C=C(C)C(O)CCC(=C)[C@@H]1CCC(C)=C[C@H]1c1c(O)cc(C)cc1O (mixture of isomers) [FERRUGINENE C] | > 20 | > 20 | Active | > 13.7 | inactive | inactive | > 20 | inactive
C=C(C)C(O)CCC(=C)[C@@H]1CC[C@](C)(O)[C@H]2Oc3cc(C)cc(O)c3[C@@H]12 (some centres not stated) [FERRUGINENE A] | > 20 |  | inactive | > 20 | inactive | inactive | > 20 | inactive
C=C(C/C=C/C(C)(C)O)[C@@H]1CC[C@](C)(O)[C@H]2Oc3cc(C)cc(O)c3[C@@H]12 [FERRUGINENE B] | > 20 |  | inactive | > 20 | inactive | Active | > 20 | inactive
